Variants at the floor of the assay were thinned out.
B1: tRNA (parent)
chain: GUUCCGUUGGCGUAAUGGUAACGCGUCUCCCUCCUAAGGAGAAGACUGCGGGUUCGAGUCCCGUACGGAACG

Variants of: B1
Experiment: yeast fitness relative to wild type (ratio to wild type); higher = fitter; tRNA-Arg(CCU), competitive growth, 37 C, YPD
Procedure, shortened: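 A pool of Saccharomyces cerevisiae strains, each with a tRNA-Arg(CCU) gene variant at the native genomic locus, was competed in YPD at 37°C for 24 hours across six parallel replicates. The variants had been chemically synthesised at a 3% per-site mutation rate over 69 sites, and gene amplicons before and after competition were read by 100-nucleotide paired-end sequencing. Darwinian fitness relative to wild type rested on changes in genotype frequencies. Genotypes required ≥ 100 starting reads, and estimates < 0.5 were set to 0.5.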

Variant | yeast fitness
G41A G52A A69C | 0.53
A14U A70U | 0.713
G12A G63A | 0.897
A21C A42G | 0.751
C4A C11U U32A G38C C55U G58A G67A | ≤ 0.5
G6A C22G A57C C66A | ≤ 0.5
G56A A69U | 1.01
U8A U53A | ≤ 0.5
C5U A15U C29U C31U C34U C55U | ≤ 0.5
G25C C31U A69U | 0.77
U13G U26C C49G | ≤ 0.5
A14U C34G C66U | ≤ 0.5
C5G C33A G41C | ≤ 0.5
A14U C30U | 0.558
U3A G50C G51C G56A | ≤ 0.5
U7C U53A A70G | ≤ 0.5
C4A U47C | 0.773
A43C U53A | 0.662
U19A C29U G67C A69G | ≤ 0.5
A57C G67C | 0.707
C22G G41A G48C G68C | ≤ 0.5
U7A A15U A40G G48A G68C | ≤ 0.5
U35C A45C C49G A57U G63A | ≤ 0.5
C11U C22U C66U A70C | ≤ 0.5

Variant | yeast fitness
U13C C29A A69C | 0.576
C4G C33A | 0.653
C4A U19C U35C G48A | ≤ 0.5
G10A G17A U19A C29U C49G | ≤ 0.5
U13C C22U A45U | 0.713
C30G A69C A70G | ≤ 0.5
G52C U53C | ≤ 0.5
U16A C31G A65U A70G | ≤ 0.5
C5G A14U A21G G23A C31U G63C U64A C66G | ≤ 0.5
A20U A37G | 0.892
C27U G38A C55A | ≤ 0.5
C33U A43G C66U | 0.544
U8G C30U A45G C60A C66U | ≤ 0.5
C5U C27A C61U | 0.589
G50A C61A | 0.744
G25C C30U C61G | 0.526
U2G G12A C34A A37G | ≤ 0.5
C4U C29A C31G A42C A45U | ≤ 0.5
A20C G56A A65G C66U | 0.562
C31A A43G A45C | 0.541
G39C A42U C60G C62U G67C | ≤ 0.5
A20G G56A A57C | 0.574
G6C C11U A20C | ≤ 0.5
G10A A14U C30U C34A | ≤ 0.5

Variant | yeast fitness
C4U U35C A45G C49G G56A A65C | ≤ 0.5
C31A U35C G41A A57G | ≤ 0.5
C4G G18A A21G G25A G51C | ≤ 0.5
C11G A14G G17A A37G G48C C62U C66G A70G | ≤ 0.5
A14U C31U C34A A45U C49U | ≤ 0.5
U35G A42G U47A | ≤ 0.5
G44A C49G A70U | ≤ 0.5
A14G C31U G58C G68A | ≤ 0.5
A21U U54C | 0.703
U8C U19C G23C U53C | ≤ 0.5
C4G C30G G38A A42U | ≤ 0.5
C4A U8C G51C | ≤ 0.5
C33U C49G | 0.817
C30G C60U A65G | ≤ 0.5
C11A C29U C46U G67C A69U | ≤ 0.5
A37C A43C A45C | ≤ 0.5
C11G A15U C31A A70C | ≤ 0.5
G10C G12A C33A U35G U47A C55A C61U | ≤ 0.5
A15U C33G C66U | ≤ 0.5
A37U C55G G68C | ≤ 0.5
U3C G25A A65C | 0.732
U13C A43G U53A | ≤ 0.5
C5U U28C A45C | 0.672
C4A U8C C49U C55A C66U | ≤ 0.5

Variant | yeast fitness
U3A G39C A45G G50A | ≤ 0.5
G6A A14U C34A A70G | ≤ 0.5
A14G A36G A45U | 0.534
C33G A65U | 0.728
C5A G10C C24G | ≤ 0.5
U3C G23C C30A G38C | ≤ 0.5
C4G C5G C11A G38A | ≤ 0.5
G44A C60U C62G | 0.596
U8C C11A U54C | ≤ 0.5
C29A C46U C60U | ≤ 0.5
G9A G23A G25C U28C A57U A70U | ≤ 0.5
G6A A57U G58A A65U | ≤ 0.5
U19G A20U | 0.955
A45U C46A G51U | ≤ 0.5
U8C C30U U47A G67C | ≤ 0.5
C33U A42C A70C | 0.671
U8A U32G A37G | ≤ 0.5
A20C C55G | 0.59
U7G U59G | 0.705
A20C C33A G41C C49G | 0.519
C11G C24U G67A | ≤ 0.5
U3A C11G G12A C22U G39A | ≤ 0.5
U19A C46U G48A U53C | 0.784
U2G C22A G25A | 0.639

Variant | yeast fitness
A14C C24G C31A C33G G44C | 0.584
U16C G48A A70U | 0.798
C5A U16C A45G G50A | ≤ 0.5
C30U G39C G50A | ≤ 0.5
U2A C5A U64G A70C | ≤ 0.5
A15G C29G C31G A37C C66A | ≤ 0.5
U2C G6C A21C C66U | ≤ 0.5
U8C C11U G18A A20U C22G C31G | ≤ 0.5
A37C C46G A70C | 0.632
U2C G12A A15G C29G C33G G41C C66U | ≤ 0.5
G6C A15C C31G C33G C55U C61U | ≤ 0.5
U35G C66U | 0.681
G17C C46U G68A | ≤ 0.5
C49U A57G | 0.865
A14G A37G | 0.718
C31U U53A G68A | 0.515
U2C U13A U19C C55A A69C | ≤ 0.5
U19A G39A G44A | 0.873
U7A G18C C22U C24U C60U | ≤ 0.5
C4A G18C | 0.58
U3A C4G A43G | ≤ 0.5
U13A A37G | 0.714
C5U C29G | 0.64
G10C G52A | 0.666

Variant | yeast fitness
C11G C55G A57C | ≤ 0.5
C4G C24G G58C | ≤ 0.5
G18U U26A U59C C66A A70U | ≤ 0.5
A20C C24U C49U | 0.602
C61G G63C G68A | ≤ 0.5
G6A C55U | 0.677
U8C A14C C24G G68A | ≤ 0.5
G6C C11A A43U G48C | ≤ 0.5
U28C A69C | 0.94
G6A A21G C55U C66U | ≤ 0.5
G6A U13G C55A | ≤ 0.5
G10C A20U | 0.799
A20G A45U G63C | 0.539
C4A G67U | 0.843
U3G U8A C24A G56C | ≤ 0.5
G12A G68C | 0.667
G25A C31U U47G C55A A57G A65C A70C | ≤ 0.5
C4U G6A C34A A70C | ≤ 0.5
C24U G58A | 0.988
U2A U8A G12A C30U | ≤ 0.5
G9C A15G U16C C29A U47C | 0.69
C5U A15G U16C C66U | ≤ 0.5
C31A A37U C49A C55U | ≤ 0.5
G12A U26A C30G C33U | ≤ 0.5

Variant | yeast fitness
C11G C27U U28A | 0.537
A20C G41C C66G | ≤ 0.5
G10C C27U C30U U53A A69C | ≤ 0.5
U8G C11U G48A A69U | ≤ 0.5
C27U U28C C49U U54A A57C U59C | 0.706
C33A U47A | 0.777
G12A G52A | 0.688
A15G G41C G51C C61G | 0.726
A14C C62U | 0.853
G25A C29A C46G G51A | ≤ 0.5
A15G C29A G58C | 0.503
C5U U13G C30U | 0.663
U2A A20U C34U G51A | ≤ 0.5
G10A C11U A20G A40G C55G | ≤ 0.5
C22U C29A | 0.543
C29U C34A A70U | ≤ 0.5
C31G C34G A40U | ≤ 0.5
G6A A15C G39A A65G | ≤ 0.5
C49U A65G C66G | ≤ 0.5
U13A U28C G41A G44A A70U | ≤ 0.5
G17C U53A C60A G67A | ≤ 0.5
C33U A43G G48C | ≤ 0.5
G23A C30A U64A | ≤ 0.5

Reference: the RNAGym collection of RNA variant scans (doi:10.1126/science.aae0568)
